Compound activity from PubChem.
IMP-1 inh: blocks Pseudomonas aeruginosa IMP-1 metallo-beta-lactamase; purified IMP-1, nitrocefin hydrolysis, epi-absorbance fluorescence; inhibition, % at 5.6 µM; 0.45% of 290,000 active; AID 1556;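 active = inhibition above the mean plus 3 SD of all compounds in the same screening run, cut at about 4.5% in these data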
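Material – recombinant IMP-1 enzyme, purified · Amount – IMP-1 0.2 nM before substrate addition · Medium – HEPES buffer pH 7.1 with ZnSO4 and Brij 35 · Timing – 25 °C, 15 min preincubation, 25 min reaction · Measured by – plate fluorescence quenching by hydrolysis product, ex 480/em 530 nm · Read-out – percent enzyme inhibition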
eIF4H inh: inhibitors of RNA binding by human eIF4H; 0.94% of 290,000 active; inhibition, % at 35 µM; eIF4H fluorescence polarization binding assay;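 note: calls also rest on retests at 20 µM and on dose response follow-up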
PABP polyA inh: PABP-poly(A) binding inhibition; PABP-poly(A) RNA binding, fluorescence polarization; 1% of 290,000 active; calls only at 35 µM;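 note: calls also rest on retests at 20 µM and on dose response follow-up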
MLLE-PAM2 inh: blocks PAM2 peptide binding to the PABP1 MLLE domain; AID 588489; P11940; GST-MLLE / FITC-PAM2 fluorescence polarization; inhibition, % at 20 µM; 0.36% of 360,000 active; in the data active = inhibition above about 35%, passing the limit was not always enough
VIM-2 inh: inhibitors of Pseudomonas aeruginosa VIM-2 metallo-beta-lactamase; purified VIM-2, nitrocefin hydrolysis, epi-absorbance fluorescence; inhibition, % at 5.6 µM; 0.89% of 290,000 active; AID 1527;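 active = inhibition above the mean of all tested compounds plus 3 SD, cutoff set per screening run, cut at about 7.5% in these data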;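 note: red hydrolysis product quenches plate fluorescence so inhibitors raise well fluorescence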
Hits are given with their value; – = inactive; ? = inconclusive; · = not tested or not shown; + = active, no number. Hits are enriched below; roughly 2.2% of the tested compounds scored in any of these assays. Unless noted, the rule behind the calls is not given here.

SMILES	IMP-1 inh	eIF4H inh	PABP polyA inh	MLLE-PAM2 inh	VIM-2 inh
Cc1cc(C)cc(NCc2ccncc2)c1	–	–	–	–	–
CCOc1cc(/C=N/NC(=O)c2cc(C)[nH]n2)ccc1OC(=O)c1ccc([N+](=O)[O-])cc1	–	–	–	·	–
CCC(C)(C)NC(=O)CN(C(=O)CCC(=O)Nc1nccs1)c1ccc(C)cc1	–	–	–	–	–
COc1ccccc1N(C(C)=O)C1=C(Cl)C(=O)c2ccccc2C1=O	·	·	·	39	·
C=C(C)CN(CC)c1nc(N)c(C#N)c(CC#N)c1C#N	–	84	+	–	–
Cc1cc(OCC(=O)N2CCOCC2)cc2oc(=O)c3ccccc3c12	–	–	–	–	9.5
CCCC(C)C(=O)Nc1nc(C)c(-c2csc(Nc3cc(Cl)ccc3C)n2)s1 (stereo unspecified)	9.9	–	–	–	–
Nc1c(C(=O)NCc2ccco2)sc2nc3c(cc12)C(=O)CCC3	–	89	+	–	–
CCOC(=O)c1cc(CC)sc1/N=C/C1=C(O)CCCC1=O	–	–	+	–	–
Cc1ccc(NCCCn2ccc(NC(=O)OCc3ccccc3)nc2=O)cc1C	·	·	·	–	·
CCOC(=O)C(=O)N/N=C/c1ccco1	–	94	+	–	–
c1ccc2c(c1)NCC1CCCN21 (stereo unspecified)	–	104	–	–	–
CCOC(=O)COc1c(OC)cc(Cl)cc1C1Nc2ccccc2C(=O)N1c1ccccc1 (stereo unspecified)	–	–	–	–	–
COc1ccc(OC)c(C2=C/C(=C/c3ccccn3)C(=O)O2)c1	–	91	–	–	–
C=CCCC(=O)Nc1nc(C)c(-c2csc(Nc3cc(Cl)ccc3OC)n2)s1	6.2	–	–	–	–
Cc1ccc(S(=O)(=O)N(CC(=O)O)Cc2ccco2)cc1	–	71	+	–	–
Cc1cc(C)c(S(=O)(=O)Nc2nnc(C(C)C)s2)c(C)c1	–	–	–	–	–
CC(C)OC(=O)[C@H]1[C@H](c2ccc(Cl)cc2)[C@@](C#N)(C(N)=O)[C@@H]2C=CC(C(N)=O)=CN21	–	53	+	–	–
COc1ccc(C(CNC(=O)C(C)c2ccc3cc(OC)ccc3c2)N(C)C)cc1 (stereo unspecified)	–	–	–	–	–
CC1=NC(C)(C)Cc2cc(C)c(C)cc21	–	–	–	–	–
O=C(Cc1cccs1)N/N=C/C=C\c1ccco1	–	103	+	–	–
CC1=NN(Cc2ccccc2)C(=O)/C1=C\c1ccc(N(C)C)cc1	–	–	–	–	–
Cc1c(/C=C(\C#N)c2nn(-c3ccccc3)c(N)c2C#N)c2ccccc2n1Cc1ccc(F)cc1	–	52	+	–	–
Cn1c(SCC(=O)Nc2ccc(Cl)cc2F)nnc1-c1ccco1	–	–	–	–	–
COCc1n[nH]c(=S)n1-c1cccc2ccccc12	–	–	–	–	8.0
SMILES	IMP-1 inh	eIF4H inh	PABP polyA inh	MLLE-PAM2 inh	VIM-2 inh
Cc1ccn(S(=O)(=O)c2ccc(N3CCCC3=O)cc2)n1	–	–	–	–	–
CC1CCCCC1NC(=O)CSc1nnc(CC(=O)Nc2ccccc2F)n1C (stereo unspecified)	–	–	–	–	–
CC(C)OC(=O)n1c(=S)oc2ccccc21	–	–	–	–	–
O=C(CN1C(=O)/C(=C/c2cccc(Cl)c2)SC1=S)NC1C=CS(=O)(=O)C1 (stereo unspecified)	–	–	–	–	–
COc1ccc(CC(=O)N2CCN(C(=O)Cc3ccc(OC)cc3)CC2)cc1	–	–	–	–	–
O=S(=O)(NCC1(N2CCOCC2)CCCCC1)c1ccc(F)c(F)c1F	·	·	·	–	·
Cn1c(=O)c2c(nc(CCc3ccccc3)n2C)n(C)c1=O	·	·	·	–	·
CSc1nc(N2CCN(CCO)CC2)c2sc3nc(-c4ccco4)c4c(c3c2n1)CCC4	·	98	+	·	·
COCCCN1CN(S(=O)(=O)c2ccc(Cl)cc2)c2nc3ccccc3nc21	–	50	+	–	–
Cc1ccc(S(=O)(=O)Nc2nnc(CC(C)(C)C)s2)cc1	–	–	–	–	–
O=c1c2c3c(sc2nc(NCCOCCO)n1Cc1ccco1)CCCCC3	–	100	+	–	–
